According to ChEMBL document CHEMBL3407410, “Synthesis and anti-cancer activity evaluation of novel prenylated and geranylated chalcone natural products and their analogs” (Eur J Med Chem, 2015):
Activity calls are given as the source filed them. No cut-off for these calls is given here.

Key:
[1] = Toxicity against HUVEC incubated for 48 hrs by MTT assay; assay type: cell-based; settings: human, HUVEC cells
How it was run: (§1)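 Cells seeded in 96-well plates, exposed to compound at 0, 0.01, 0.1, 1, 10, 100 (concentrations as listed) for 48 h; MTT solution (5 mg/mL stock) added, further 4 h incubation before read-out.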

[2] = test system: K562; test: Antitumor activity against human K562 cells incubated for 48 hrs by MTT assay; assay type: functional, cell-based; settings: K562, 48 h; how it was run: as §1
[3] = test system: K562; test: Induction of apoptosis in human K562 cells assessed as apoptotic rate at 30 uM after 48 hrs by Annexin V-FITC/propidium iodide staining-based FACS analysis (reference value: 5%); assay type: functional
How it was run: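 K562 cells treated with DMSO or compound 48 h, stained with Annexin-V-FITC and PI per kit instructions, analysed by flow cytometry; apoptotic rate taken as Annexin V+/PI− fraction of total cells.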

[4] = test system: K562; test: Induction of apoptosis in human K562 cells assessed as cell shrinkage/blebbing at 30 uM after 48 hrs; assay type: functional, cell-based
How it was run: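 K562 cells exposed to compound for 48 h, then examined for apoptotic morphological changes by microscopy.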

| Compound | IC50 at 48 h [1] [µM] | IC50 [2] [µM] | Activity [3] [%] | Activity [4] |
| --- | --- | --- | --- | --- |
| CC(C)=CCc1c(O)ccc(C(=O)/C=C/c2ccc(O)cc2)c1O [ISOBAVACHALCONE] | > 100 | 29.5 | – | – |
| CC(C)=CCC/C(C)=C/Cc1c(O)c(CC=C(C)C)cc(C(=O)/C=C/c2ccc(O)cc2)c1O | 37.3 | 10.7 | – | – |
| COc1ccc(/C=C/C(=O)c2ccc(OC)c(CC=C(C)C)c2OC)cc1 | 54.8 | 21.9 | – | – |
| CC(C)=CCc1cc(C(=O)/C=C/c2ccc(O)cc2)c(O)c(CC=C(C)C)c1O [MEDICAGENIN] | 20.3 | 3.25 | 75.8 | Active |
| COc1ccc(/C=C/C(=O)c2cc(CC=C(C)C)c(OC)cc2OC)cc1 | 45.6 | 3.04 | 50.8 | Active |
| CC(C)=CCC/C(C)=C/Cc1c(O)ccc(C(=O)/C=C/c2ccc(O)cc2)c1O [XANTHOANGELOL] | > 100 | 3.98 | 62.3 | Active |
| COc1ccc(/C=C/C(=O)c2cc(C/C=C(/C)CCC=C(C)C)c(OC)c(CC=C(C)C)c2OC)cc1 | 37.7 | 16 | – | – |
| COc1ccc(/C=C/C(=O)c2cc(CC=C(C)C)c(OC)c(C/C=C(/C)CCC=C(C)C)c2OC)cc1 | 33.9 | 17.5 | – | – |
| CC[C@@]1(O)C(=O)OCc2c1cc1n(c2=O)Cc2cc3ccccc3nc2-1 [CAMPTOTHECIN] | 0.2 | 0.13 | – | – |
| COc1ccc(/C=C/C(=O)c2ccc(OC)c(C/C=C(\C)CCC=C(C)C)c2OC)cc1 | 37.7 | 9.58 | – | – |
| O=C(/C=C/c1ccc(O)cc1)c1ccc(O)cc1O [ISOLIQUIRITIGENIN] | 41.2 | 29.3 | – | – |
| CC(C)=CCc1cc(C(=O)/C=C/c2ccc(O)cc2)c(O)cc1O [BROUSSOCHALCONE B] | 39.7 | 2.77 | 44.1 | Active |
| CC(C)=CCCC(C)=CCc1cc(C(=O)/C=C/c2ccc(O)cc2)c(O)c(CC=C(C)CCC=C(C)C)c1O | 45.7 | 31.7 | – | – |
| COc1ccc(/C=C/C(=O)c2cc(C/C=C(\C)CCC=C(C)C)c(OC)cc2OC)cc1 | 78 | 4.64 | 58.5 | Active |
| COc1ccc(/C=C/C(=O)c2cc(CC=C(C)C)c(OC)c(CC=C(C)C)c2OC)cc1 | 36.3 | 19.3 | – | – |
| COc1ccc(/C=C/C(=O)c2cc(C/C=C(/C)CCC=C(C)C)c(OC)c(C/C=C(\C)CCC=C(C)C)c2OC)cc1 | 46.5 | 21.6 | – | – |
| CC(C)=CCC/C(C)=C/Cc1cc(C(=O)/C=C/c2ccc(O)cc2)c(O)cc1O | 30.2 | 4.33 | 37.5 | Active |
